Data set [1] concerns healthy subjects. As to conditions: cited from earlier work.
In data set [2] the test system is healthy subjects. It is filed as in vivo, human. The settings on record: single oral 400 mg dose, N = 76. The procedure, abridged: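 Placebo-arm subjects received single oral 400 mg positive control or matching placebo in nested crossover, before (baseline) and after (week 15) placebo treatment. […] Supine Holter ECGs pre-dose and 1, 2, 3, 6, 12, 18, 24 h. QTcI analysed by ANOVA (treatment, period, subject fixed; pre-dose QTcI covariate). 3 and 6 h confirmatory with 95% CI; other times with 90% CI.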

Data set [3] relates to healthy subjects. It is filed as in vivo, human. The procedure, abridged: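 Healthy subjects randomised to once-weekly s.c. test peptide or placebo, escalated every 4 weeks (0.25, 0.5, 1.0, 1.5 mg) over 16 weeks. Supine continuous 12-lead Holter (Mason-Likar) ECGs at steady state of each level: pre-dose and 12, 18, 24, 25, 26, 27, 30, 36, 42, 48 h. QT/RR measured semi-automatically, lead II. QTcI=QT/RR^β (subject-specific β); QTcL, QTcF, QTcB. Placebo-subtracted baseline-adjusted means, two-sided 90% CIs.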

Data set [4] relates to healthy subjects. Kind of data set: Other ECG assessments. The data set is classed as in vivo, human. The procedure, abridged:
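ECGs come from the same Holter recordings: 11 time points, pre-dose to 48 h after last dose at 0.5, 1.0 and 1.5 mg. HR, PR and QRS use the same model. Outlier cut-offs: HR <50 or >100 bpm; PR >220 ms and/or >25% change from baseline; QRS >110 ms and/or >25% change. A cardiologist read one random ECG per time point for T/U wave abnormalities.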

Data set [5] is described as follows: Pharmacokinetics of semaglutide at steady state of each dose level. It is filed as in vivo, human. As to conditions: doses 0.25-1.5 mg at steady state.
For data set [6], the system named is healthy subjects. Nature of the data set: Safety and tolerability. It is filed as in vivo, human. Summed up: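 Healthy subjects received s.c. test peptide or placebo once weekly for 16 weeks, escalating 0.25→0.5→1.0→1.5 mg every 4 weeks, with 5–7-week follow-up. Some injections were given on-site, the rest self-administered. Recorded: adverse events, hypoglycaemic events, anti-drug antibodies at follow-up, haematology, biochemistry, urinalysis, calcitonin, vital signs, ECG, physical examination, body weight and fasting plasma glucose changes from baseline.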

The conditions of data set [7]: phase 3 trials; cited from earlier work.
Data set [8] concerns dipeptidyl peptidase-4 (DPP-4). As to conditions: due to substitution at position 8; cited from earlier work.
The mark [9] stands for this setting: 1.5 mg at steady state, 0-48 h after dosing.
Setting [10] is: s.c. once weekly, escalated 0.25 to 1.5 mg over 16 weeks, N = 83.

Like-named read-outs stand apart in the source and are kept apart here. A value given as a limit tells only on which side of the number the result lay.

Turning to exenatide, the “Correlation between exposure and QTc interval” value in the data set with healthy subjects [1] (single dose) was “positive correlation”. For the same compound, the “Prolongation of QTcP or QTcI” value in the data set with healthy subjects [1] (supratherapeutic concentrations, intravenous, healthy subjects) is on record as “no prolongation”.
Consider `COc1c(N2C[C@@H]3CCCN[C@@H]3C2)c(F)cc2c(=O)c(C(=O)O)cn(C3CC3)c12` [moxifloxacin], for which the “Estimated treatment difference moxifloxacin vs. placebo, QTcI” value is reported as 10.0 ms in the data set with healthy subjects [2] (1 h after dosing), 12.3 ms with healthy subjects [2] (2 h after dosing), 12.3 ms in the data set with healthy subjects [2] (3 h after dosing (confirmatory endpoint)) and 8.9 ms with healthy subjects [2] (6 h after dosing (confirmatory endpoint)).
With liraglutide, the PR interval prolongation entry in the data set with healthy subjects [1] was “A PR interval prolongation has also been observed”. In the data set on healthy subjects [1] (healthy subjects), the “Prolongation of the QTcI interval or QTc by other correction methods” value is listed as “neither albiglutide administered once weekly nor liraglutide administered once daily have been observed to prolong the QTcI interval”.
With `CC[C@H](C)[C@H](NC(=O)[C@H](Cc1ccccc1)NC(=O)[C@H](CCC(=O)O)NC(=O)[C@H](CCCCNC(=O)COCCOCCNC(=O)COCCOCCNC(=O)CC[C@H](NC(=O)CCCCCCCCCCCCCCCCC(=O)O)C(=O)O)NC(=O)[C@H](C)NC(=O)[C@H](C)NC(=O)[C@H](CCC(N)=O)NC(=O)CNC(=O)[C@H](CCC(=O)O)NC(=O)[C@H](CC(C)C)NC(=O)[C@H](Cc1ccc(O)cc1)NC(=O)[C@H](CO)NC(=O)[C@H](CO)NC(=O)[C@@H](NC(=O)[C@H](CC(=O)O)NC(=O)[C@H](CO)NC(=O)[C@@H](NC(=O)[C@H](Cc1ccccc1)NC(=O)[C@@H](NC(=O)CNC(=O)[C@H](CCC(=O)O)NC(=O)C(C)(C)NC(=O)[C@@H](N)Cc1cnc[nH]1)[C@@H](C)O)[C@@H](C)O)C(C)C)C(=O)N[C@@H](C)C(=O)N[C@@H](Cc1c[nH]c2ccccc12)C(=O)N[C@@H](CC(C)C)C(=O)N[C@H](C(=O)N[C@@H](CCCNC(=N)N)C(=O)NCC(=O)N[C@@H](CCCNC(=N)N)C(=O)NCC(=O)O)C(C)C` [semaglutide], the “Upper limits of all 11 two-sided 90% CIs for the mean ΔΔQTcI” value in the data set with healthy subjects [3] (0.5 mg at steady state, 0-48 h after dosing) is on record as less than 10 ms. For the same compound, in the data set with healthy subjects [3] (1.0 mg at steady state, 0-48 h after dosing), the “Upper limits of all 11 two-sided 90% CIs for the mean ΔΔQTcI” value is less than 10 ms. In the data set with healthy subjects [3] (setting [9]), the “Maximum upper limit of the two-sided 90% CI for the time-matched ΔΔQTcI” value was determined as 0.3 ms and the “Upper limits of the 11 two-sided 90% CIs of ΔΔQTcI” value is reported as less than 10 ms. Besides, the “Prolongation of the uncorrected QT interval, QTcL or QTcF” value in the data set with healthy subjects [3] (doses of 0.5, 1.0 and 1.5 mg at steady state) was “No prolongation was observed”. For the same compound, in the data set on healthy subjects [3] (for at least one time point at all dose levels), the “QTcB, upper limits of the 90% CIs” value was greater than 10 ms. The “Increased PR interval of > 25% above baseline” value in the data set on healthy subjects [4] (0.5 mg group) is recorded as “none”. Besides, the “Increased PR interval of > 25% above baseline” value with healthy subjects [4] (1.0 and 1.5 mg treatment groups) is “five”. In addition, the “Second-degree or higher-grade atrioventricular block” value in the data set on healthy subjects [4] (all ECGs evaluated by the cardiologist) is listed as “no observations of a second-degree atrioventricular block or higher-grade atrioventricular blocks”. The “Changes in QRS complex duration of > 25% above baseline” value in the data set with healthy subjects [4] (any of the treatment arms) was “No changes”. Besides, the “Subjects with T wave abnormalities” value in the data set on healthy subjects [4] (doses 0.5 or 1.0 mg, female subjects, all of no clinical relevance) is on record as “three”. Moreover, the U wave abnormalities entry in the data set with healthy subjects [4] (either group) is recorded as “no U wave abnormalities were observed”. Further, the “Increase in AUC0−48h and Cmax with increasing dose” value in data set [5] is recorded as “consistent with dose proportionality”. In the data set on healthy subjects [6] (16-week treatment, mean ± SD), the “Diastolic BP change from baseline to last dose” value was found to be 5 ± 8 mmHg and the “HR change from baseline to last dose (vital signs)” value was 10 ± 9 bpm. Besides, the “Development of anti-semaglutide antibodies” value in the data set on healthy subjects [6] (at follow-up) is given as “no subjects developed anti-semaglutide antibodies”. The Severe hypoglycemic episodes result in the data set with healthy subjects [6] (in vivo) is “No severe hypoglycemic episodes were reported”. For the same compound, in the data set with healthy subjects [6] (setting [10]), the “Events leading to withdrawal, percentage of subjects” value came out at 2.4%; the “Gastrointestinal disorders (predominantly nausea, vomiting and diarrhea), subjects” value is 56.6%; the “Metabolism and nutrition disorders (predominantly decreased appetite), subjects” value came out at 51.8%. Further, in data set [7], the “Mean increases in HR with semaglutide versus placebo” value was “up to 3 bpm”. Besides, the “Susceptibility to degradation by dipeptidyl peptidase-4 (DPP-4)” value in data set [8] was “less susceptible to degradation”.
With albiglutide, in the data set on healthy subjects [1], the PR interval prolongation entry was “A PR interval prolongation has also been observed”. The “Prolongation of the QTcI interval or QTc by other correction methods” value with healthy subjects [1] (healthy subjects) is “neither albiglutide administered once weekly nor liraglutide administered once daily have been observed to prolong the QTcI interval”.
On to dulaglutide, for which the QTc prolongation result in the data set with healthy subjects [1] (administered once weekly) is listed as “not associated with QTc prolongation”. For the same compound, the PR interval prolongation entry in the data set with healthy subjects [1] is recorded as “A PR interval prolongation has also been observed”.
